Source: ChEMBL document CHEMBL1125797, “Synthesis, characterization and myocardial uptake of cationic bis(arene)technetium(I) complexes” (J Med Chem, 1991)

Key:
Rattus norvegicus [1] = test: Biodistribution of compound in rat lungs at 1440 min after intravenous administration; assay type: ADME, organism-based, Lung; conditions: in vivo, 24 h
How it was run: (§1)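 Rats received the 99mTc complex in normal saline (~12.5 μCi/mL) by lateral tail vein injection at ~25 μCi/kg and were killed by cervical dislocation at the stated time. Tissues were washed with saline, blotted, weighed and γ-counted to give percent injected dose/g. Time-course values are averages of male and female rats.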

Rattus norvegicus [2] = test: Biodistribution of compound in rat lungs at 180 min after intravenous administration; assay type: ADME, organism-based, Lung; conditions: in vivo, 3 h; how it was run: as §1
Rattus norvegicus [3] = test: Biodistribution of compound in rat lungs at 360 min after intravenous administration; assay type: ADME, organism-based, Lung; conditions: in vivo, 6 h; how it was run: as §1
Rattus norvegicus [4] = test: Biodistribution of compound in rat lungs at 45 min after intravenous administration; assay type: ADME, organism-based, Lung; conditions: in vivo, 0.75 h; how it was run: as §1
Rattus norvegicus [5] = test: Biodistribution of compound in rat lungs at 5 min after intravenous administration; assay type: ADME, organism-based, Lung; conditions: in vivo; how it was run: as §1
Rattus norvegicus [6] = test: Biodistribution of compound in rat lungs at 90 min after intravenous administration; assay type: ADME, organism-based, Lung; conditions: in vivo, 1.5 h; how it was run: as §1
Rattus norvegicus [7] = test: Biodistribution of compound in rat muscle at 1440 min after intravenous administration; assay type: ADME, organism-based, Muscle tissue; conditions: in vivo, 24 h; how it was run: as §1
Rattus norvegicus [8] = test: Biodistribution of compound in rat muscle at 180 min after intravenous administration; assay type: ADME, organism-based, Muscle tissue; conditions: in vivo, 3 h; how it was run: as §1
Rattus norvegicus [9] = test: Biodistribution of compound in rat muscle at 360 min after intravenous administration; assay type: ADME, organism-based, Muscle tissue; conditions: in vivo, 6 h; how it was run: as §1
Rattus norvegicus [10] = test: Biodistribution of compound in rat muscle at 45 min after intravenous administration; assay type: ADME, organism-based, Muscle tissue; conditions: in vivo, 0.75 h; how it was run: as §1
Rattus norvegicus [11] = test: Biodistribution of compound in rat muscle at 5 min after intravenous administration; assay type: ADME, organism-based, Muscle tissue; conditions: in vivo; how it was run: as §1
Rattus norvegicus [12] = test: Biodistribution of compound in rat muscle at 90 min after intravenous administration; assay type: ADME, organism-based, Muscle tissue; conditions: in vivo, 1.5 h; how it was run: as §1
Rattus norvegicus [13] = test: Biodistribution of compound in rat bone at 1440 min after intravenous administration; assay type: ADME, organism-based, Bone element; conditions: in vivo, 24 h
How it was run: (§2)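 Time course in Sprague-Dawley rats after lateral tail-vein injection of the 99mTc complex in normal saline (~12.5 μCi/mL) at ~25 μCi/kg. Tissues were sampled at the stated times, washed with saline, blotted, weighed and γ-counted to give percent injected dose per g. Values are averages of male and female rats.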

Rattus norvegicus [14] = test: Biodistribution of compound in rat bone at 180 min after intravenous administration; assay type: ADME, organism-based, Bone element; conditions: in vivo, 3 h; how it was run: as §2
Rattus norvegicus [15] = test: Biodistribution of compound in rat bone at 45 min after intravenous administration; assay type: ADME, organism-based, Bone element; conditions: in vivo, 0.75 h; how it was run: as §2
Rattus norvegicus [16] = test: Biodistribution of compound in rat bone at 5 min after intravenous administration; assay type: ADME, organism-based, Bone element; conditions: in vivo; how it was run: as §2
Rattus norvegicus [17] = test: Biodistribution of compound in rat bone at 90 min after intravenous administration; assay type: ADME, organism-based, Bone element; conditions: in vivo, 1.5 h; how it was run: as §2
Rattus norvegicus [18] = test: Biodistribution of compound in rat bone marrow at 1440 min after intravenous administration; assay type: ADME, organism-based; conditions: in vivo, 24 h; how it was run: as §2
Rattus norvegicus [19] = test: Biodistribution of compound in rat bone marrow at 180 min after intravenous administration; assay type: ADME, organism-based; conditions: in vivo, 3 h; how it was run: as §2
Rattus norvegicus [20] = test: Biodistribution of compound in rat bone marrow at 360 min after intravenous administration; assay type: ADME, organism-based; conditions: in vivo, 6 h; how it was run: as §2
Rattus norvegicus [21] = test: Biodistribution of compound in rat bone marrow at 45 min after intravenous administration; assay type: ADME, organism-based; conditions: in vivo, 0.75 h; how it was run: as §2
Rattus norvegicus [22] = test: Biodistribution of compound in rat bone marrow at 90 min after intravenous administration; assay type: ADME, organism-based; conditions: in vivo, 1.5 h; how it was run: as §2
Rattus norvegicus [23] = test: Biodistribution of compound in rat bone marrow at 5 min after intravenous administration; assay type: ADME, organism-based; conditions: in vivo; how it was run: as §2
Rattus norvegicus [24] = test: Biodistribution of compound in rat brain after 5 min of administration; assay type: ADME, organism-based; conditions: in vivo
Rattus norvegicus [25] = test: Biodistribution of compound in rat eye at 1440 min after intravenous administration; assay type: ADME, organism-based; conditions: in vivo, 24 h; how it was run: as §2
Rattus norvegicus [26] = test: Biodistribution of compound in rat eye at 180 min after intravenous administration; assay type: ADME, organism-based; conditions: in vivo, 3 h; how it was run: as §2
Rattus norvegicus [27] = test: Biodistribution of compound in rat eye at 360 min after intravenous administration; assay type: ADME, organism-based; conditions: in vivo, 6 h; how it was run: as §2
Rattus norvegicus [28] = test: Biodistribution of compound in rat eye at 45 min after intravenous administration; assay type: ADME, organism-based; conditions: in vivo, 0.75 h; how it was run: as §2
Rattus norvegicus [29] = test: Biodistribution of compound in rat eye at 5 min after intravenous administration; assay type: ADME, organism-based; conditions: in vivo; how it was run: as §2
Rattus norvegicus [30] = test: Biodistribution of compound in rat eye at 90 min after intravenous administration; assay type: ADME, organism-based; conditions: in vivo, 1.5 h; how it was run: as §2
Rattus norvegicus [31] = test: Biodistribution of compound in rat feces at 1440 min after intravenous administration; assay type: ADME, organism-based; conditions: in vivo, 24 h
Rattus norvegicus [32] = test: Biodistribution of compound in rat feces at 360 min after intravenous administration; assay type: ADME, organism-based; conditions: in vivo, 6 h
Rattus norvegicus [33] = test: Biodistribution of compound in rat liver after 5 min of administration.; assay type: ADME, organism-based; conditions: in vivo
How it was run: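 Female Sprague-Dawley rats (150–200 g) received the complex in normal saline (~12.5 μCi/mL) through a lateral tail vein at ~25 μCi/kg. Rats were killed by cervical dislocation 5 min after injection. Tissues were washed with saline, blotted, weighed and γ-counted to give percent injected dose/g tissue.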

Rattus norvegicus [34] = test: Biodistribution of compound in rat liver at 45 min after intravenous administration; assay type: ADME, organism-based; conditions: in vivo, 0.75 h; how it was run: as §1
Rattus norvegicus [35] = test: Biodistribution of compound in rat blood at 45 min after intravenous administration; assay type: ADME, organism-based; conditions: in vivo, 0.75 h; how it was run: as §2
Rattus norvegicus [36] = test: Biodistribution of compound in rat bone at 360 min after intravenous administration; assay type: ADME, organism-based, Bone element; conditions: in vivo, 6 h; how it was run: as §2

Bis(1,2,3,5-tetramethylbenzene)technetium
Dose/g (Rattus norvegicus [1]): 0.18 % dose/organ
Dose/g (Rattus norvegicus [2]): 0.81 % dose/organ
Dose/g (Rattus norvegicus [3]): 0.7 % dose/organ
Dose/g (Rattus norvegicus [4]): 1.5 % dose/organ
Dose/g (Rattus norvegicus [5]): 1.4 % dose/organ
Dose/g (Rattus norvegicus [6]): 1.17 % dose/organ
Dose/g (Rattus norvegicus [7]): 56 % dose/organ
Dose/g (Rattus norvegicus [8]): 44 % dose/organ
Dose/g (Rattus norvegicus [9]): 31 % dose/organ
Dose/g (Rattus norvegicus [10]): 30 % dose/organ
Dose/g (Rattus norvegicus [11]): 44 % dose/organ
Dose/g (Rattus norvegicus [12]): 42 % dose/organ
Dose/g (Rattus norvegicus [13]): 1.7 % dose/organ
Dose/g (Rattus norvegicus [14]): 2.2 % dose/organ
Dose/g (Rattus norvegicus [15]): 2.6 % dose/organ
Dose/g (Rattus norvegicus [16]): 3.8 % dose/organ
Dose/g (Rattus norvegicus [17]): 3.5 % dose/organ
Dose/g (Rattus norvegicus [18]): 0.1 % dose/organ
Dose/g (Rattus norvegicus [19]): 0.2 % dose/organ
Dose/g (Rattus norvegicus [20]): 0.11 % dose/organ
Dose/g (Rattus norvegicus [21]): 0.24 % dose/organ
Dose/g (Rattus norvegicus [22]): 0.28 % dose/organ
Dose/g (Rattus norvegicus [23]): 0.43 % dose/organ
Dose/g (Rattus norvegicus [24]): 0.02%
Dose/g (Rattus norvegicus [25]): 0.01 % dose/organ
Dose/g (Rattus norvegicus [26]): 0.02 % dose
Dose/g (Rattus norvegicus [27]): 0.022 % dose
Dose/g (Rattus norvegicus [28]): 0.023 % dose
Dose/g (Rattus norvegicus [29]): 0.03 % dose
Dose/g (Rattus norvegicus [30]): 0.021 % dose
Dose/g (Rattus norvegicus [31]): 30 % dose
Dose/g (Rattus norvegicus [32]): 0.3 % dose
Dose/g (Rattus norvegicus [33]): 0.67%
Dose/g (Rattus norvegicus [34]): 4 % dose
Dose/ml (Rattus norvegicus [35]): 0.51 % dose
Dose/g (Rattus norvegicus [36]): 1.4 % dose
